High-throughput results from PubChem BioAssay.
DNA FID counter: fluorescent intercalator displacement, NS3 helicase counter-screen. inhibition, % at 7.9 µM. DNA fluorescent intercalator displacement, fluorescence. 0.17% of 290,000 active; in the data active = inhibition above about 37%;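 note: higher means more ethidium bromide displaced from hairpin DNA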
NS3 helicase inh: HCV NS3 helicase inhibition; NS3 helicase DNA unwinding, Cy5 molecular beacon fluorescence; inhibition, % at 10.9 µM; 0.56% of 290,000 active; AID 1800;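 active = inhibition above the mean of all tested compounds plus 3 SD, set per campaign, cut at about 35% in these data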
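Compound dosing – single dose, 10.9 µM nominal final, DMSO 0.8% final · System – NS3 helicase fragment of HCV · Buffer or medium – MOPS pH 6.5, MgCl2, DTT, Tween20, BSA · Signal – Cy5 beacon fluorescence read at start and 1 h · Also added – annealed dual-labelled DNA beacon duplex, ATP-started · Schedule – 1 h at 25 °C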
EBNA-1 inhibitor: blocks EBNA-1 binding to DNA; EBNA-1 DNA binding, fluorescence polarization; AID 1950; inhibition, % at 14.8 µM; 0.34% of 300,000 active; in the data active = inhibition above about 28%
FGF22 binding: FGF22 (human) thermal shift binding; recombinant FGF22 thermal shift, SYPRO orange fluorescence; percent of sucrose octasulfate shift, DMSO zero; activity (Tm shift, normalised), % at 9.99 µM; 1.5% of 340,000 active; AID 651658;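 active = mean Tm shift, scaled 0 neutral to 100 positive control, at about 1.3% or above, every replicate too, limit read from the data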
Target sequence (Q9HCT0 whole entry, looked up): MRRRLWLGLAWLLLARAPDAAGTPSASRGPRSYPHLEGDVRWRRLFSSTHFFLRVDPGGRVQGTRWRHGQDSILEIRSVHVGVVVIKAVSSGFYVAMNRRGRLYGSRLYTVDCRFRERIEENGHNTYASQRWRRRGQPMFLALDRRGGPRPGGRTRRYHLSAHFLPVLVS
ZTA DNA inh: blocks Epstein-Barr virus ZTA, an EBNA-1 counter-screen; P03206; ZTA-DNA binding, fluorescence polarization; inhibition, % at 11 µM; 0.15% of 320,000 active; AID 2234; in the data active = inhibition above about 33%
Target sequence (P03206 whole entry, looked up): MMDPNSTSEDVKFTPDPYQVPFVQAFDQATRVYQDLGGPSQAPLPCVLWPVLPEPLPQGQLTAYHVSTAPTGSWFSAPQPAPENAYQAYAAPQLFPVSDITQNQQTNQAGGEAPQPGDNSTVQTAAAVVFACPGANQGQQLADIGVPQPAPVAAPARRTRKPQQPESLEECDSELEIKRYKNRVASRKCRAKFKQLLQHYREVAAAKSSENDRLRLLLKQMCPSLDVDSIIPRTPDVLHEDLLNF
GRIN3A LBD mod: modulators (binders) of human NR3A ligand-binding domain; NR3A LBD differential scanning fluorimetry, Tm shift; 0% = protein alone, 100% = glycine-bound protein; Tm shift relative to glycine control, % at 25 µM; 2.5% of 340,000 active; AID 1259313;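 active = melting temperature shift of at least 10% of the positive control shift, at one fixed dose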
Large screens that a line does not name were inactive. A selection: hits, their analogues and other compounds. The true share with any hit is near 3.6%.

COc1ccc(NC(=O)c2ccc(S(=O)(=O)N3CC(C)OC(C)C3)cc2)cc1 (configuration not stated)	none (no result: DNA FID counter, NS3 helicase inh, EBNA-1 inhibitor, ZTA DNA inh)
Cc1nc(Cl)cc(N/N=C/c2ccc(O)cc2)n1	GRIN3A LBD mod 25.8
COc1cc(/C=N/NC(=O)c2ccccc2)ccc1O	none
CCc1ccc2nc(N(CCCN(C)C)C(=O)c3ccc(C(=O)c4ccccc4)cc3)sc2c1	DNA FID counter 38
O=C(CSC(=S)N1CCCC1)c1cc(Br)cc(Br)c1O	FGF22 binding 45.6
CC(C)(C)c1cc(NC(=O)c2ccc(OC3CCCC3)cc2)no1	GRIN3A LBD mod 15
COc1ccc(NC(=O)Nc2ccc3c(c2)C(=O)N([C@@H](C)CO)C[C@@H](C)[C@H](CN(C)S(=O)(=O)c2ccccc2)OCCCC[C@H](C)O3)cc1	none (no result: DNA FID counter, NS3 helicase inh, EBNA-1 inhibitor, ZTA DNA inh, GRIN3A LBD mod)
CO[C@H]1CN(C)C(=O)c2ccc(NC(=O)C3CCCCC3)cc2OC[C@@H](C)N(Cc2nccs2)C[C@@H]1C	none (no result: DNA FID counter, NS3 helicase inh, EBNA-1 inhibitor, ZTA DNA inh, GRIN3A LBD mod)
O=C(N/N=C/c1ccco1)Nc1ccccc1	none (no result: FGF22 binding)
C[C@@H]1CN([C@H](C)CO)C(=O)c2cc(NC(=O)Nc3cccc4ccccc34)ccc2O[C@@H](C)CCCCO[C@H]1CN(C)C(=O)c1ccccc1	none (no result: DNA FID counter, NS3 helicase inh, EBNA-1 inhibitor, ZTA DNA inh, GRIN3A LBD mod)
Cc1ccc(S(=O)(=O)N(C)C[C@@H]2OCCCC[C@H](C)Oc3ccc(NC(=O)c4ccccc4)cc3C(=O)N([C@H](C)CO)C[C@H]2C)cc1	none (no result: DNA FID counter, NS3 helicase inh, EBNA-1 inhibitor, ZTA DNA inh, GRIN3A LBD mod)
O=C(O)c1ccccc1-c1ccc(/C=C/c2cc(C(F)(F)F)[nH]c(=O)n2)o1	none (no result: EBNA-1 inhibitor, ZTA DNA inh)
COc1ccccc1N(CC(=O)N(CC(C)C)CC(C)C)S(=O)(=O)c1cccs1	FGF22 binding 43
CCCN(C)C[C@@H]1Oc2ncc(-c3ccccc3F)cc2C(=O)N([C@H](C)CO)C[C@@H]1C	none (no result: DNA FID counter, NS3 helicase inh, EBNA-1 inhibitor, ZTA DNA inh, GRIN3A LBD mod)
O=[N+]([O-])c1cc(C(F)(F)F)ccc1NCCCCNS(=O)(=O)c1ccc(Cl)cc1	none
CC(C)c1ccc2[nH]c(O)c(N=NC(=O)c3cccc(S(=O)(=O)Nc4ccc(Cl)cc4)c3)c2c1	GRIN3A LBD mod 43.0
CCn1cc(CN2CCN(Cc3ccsc3)C(CCO)C2)cn1 (configuration not stated)	FGF22 binding 44
C[C@H](CO)N1C[C@H](C)[C@H](CN(C)C)Oc2cc(-c3cccc(C#N)c3)ccc2S1(=O)=O	none (no result: DNA FID counter, NS3 helicase inh, EBNA-1 inhibitor, ZTA DNA inh, GRIN3A LBD mod)
COc1ccc(CCN2C(=O)C=CC2=O)cc1OC	GRIN3A LBD mod 20 (no result: DNA FID counter, NS3 helicase inh, EBNA-1 inhibitor, ZTA DNA inh)
Cc1ncc(CO)c(/C=N/NC(=S)Nc2ccc(F)cc2)c1O	none (no result: FGF22 binding)
Cc1ccc(S(=O)(=O)Nc2ccc(Cl)cc2)cc1NC(=O)c1cc2c(s1)CCCC2	GRIN3A LBD mod 12.3 (no result: FGF22 binding)
CC(C(=O)NC(C)(C)C)N1C(=O)c2cccc3cccc(c23)C1=O (configuration not stated)	FGF22 binding 43.0
O=C(O)c1ccccc1C(=O)Nc1n[nH]c(=S)s1	GRIN3A LBD mod 14
CCCNC(=O)Cn1c(=O)/c(=C/c2ccc(-c3cccc([N+](=O)[O-])c3)o2)s/c1=C\C(=O)C(C)(C)C	FGF22 binding 43.7 (no result: DNA FID counter, NS3 helicase inh, EBNA-1 inhibitor, ZTA DNA inh)
O=C(/C=C/c1cc([N+](=O)[O-])ccc1OC(F)F)Nc1cccc(OC(F)F)c1	GRIN3A LBD mod 13
Cc1ccc(-n2c(C)cc(C(=O)CN3CCOCC3)c2C)cc1C	GRIN3A LBD mod 18
C[C@H](CO)N1C[C@H](C)[C@H](CN(C)S(C)(=O)=O)Oc2c(NS(C)(=O)=O)cccc2C1=O	none (no result: DNA FID counter, NS3 helicase inh, EBNA-1 inhibitor, ZTA DNA inh, GRIN3A LBD mod)
Cc1noc(C)c1S(=O)(=O)Nc1ccc2c(c1)C(=O)N([C@@H](C)CO)C[C@@H](C)[C@H](CN(C)C(=O)Cc1ccccc1)OCCCC[C@@H](C)O2	none (no result: DNA FID counter, NS3 helicase inh, EBNA-1 inhibitor, ZTA DNA inh, GRIN3A LBD mod)
CCCN1CCN(CCCNC(=O)c2ccc3c(c2)NC(=O)c2ccccc2S3)CC1	GRIN3A LBD mod 41.6
CC(=O)Nc1ccc(-c2nc(C)c(C(C)=O)n2O)cc1	none
Cc1c(C(=S)Nc2ccccc2)cnn1-c1ccc([N+](=O)[O-])cc1	none (no result: FGF22 binding)
Clc1ccc(-c2cc(C3CCNCC3)[nH]n2)cc1	FGF22 binding 43
COC(=O)c1ccc(N=Cc2c(C(F)(F)F)[nH][nH]c2=O)cc1	FGF22 binding 43
CCC(=O)N1[C@@H](CO)[C@@H](c2ccc(-c3cccc(F)c3)cc2)[C@@H]1CN(C)C(C)=O	none (no result: DNA FID counter, NS3 helicase inh, EBNA-1 inhibitor, ZTA DNA inh, GRIN3A LBD mod)
Cc1ccc(C(=O)Nc2nnc(NC(=S)Nc3ccccc3)s2)cc1	GRIN3A LBD mod 32
O=[N+]([O-])c1cccnc1NCCNc1ncc(C(F)(F)F)cc1Cl	none (no result: FGF22 binding)
Cc1nc(NC(=S)Nc2ccccc2)sc1C	FGF22 binding 43
COc1ccc(S(=O)(=O)NCC(c2ccco2)N2CCc3ccccc32)cc1 (configuration not stated)	none (no result: DNA FID counter, NS3 helicase inh)
CN(C)CCN(C(=O)c1ccc2ccccc2c1)c1nc2cc3c(cc2s1)OCCO3	GRIN3A LBD mod 13
C[C@@H]1CN([C@@H](C)CO)S(=O)(=O)c2ccc(Br)cc2O[C@H]1CN(C)Cc1ccccc1	none (no result: DNA FID counter, NS3 helicase inh, EBNA-1 inhibitor, ZTA DNA inh, GRIN3A LBD mod)
